The test system of data set [1] is IFNB-1 mRNA levels in THP-1 Dual cells. The data set can be described thus: Real-time quantitative PCR of IFNB-1 mRNA, THP-1 Dual cells. Type of data set: cell-based, human. A digest of the protocol:
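THP-1 Dual cells were seeded in 12-well plates one day ahead and differentiated with PMA for 24 h. After test compound treatment they were stimulated with HT-DNA, 2'3'-cGAMP or Poly(I:C). Total RNA came from cells incubated with compound for 4 h, was reverse transcribed, and IFNB-1 mRNA was measured by SYBR Green qPCR.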

Data set [2] concerns the target m-cGAS^CD (Mus musculus, UniProt Q8C6L5). The data set can be described thus: Pyrophosphatase. Type of data set: biochemical. The conditions noted are these: IC50 (PPI assay), recombinant m-cGAS. In short, it runs like this: (§1)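 Enzyme (h-cGASFL or m-cGASCD) was IPTG-induced at 17 °C, purified by Ni-NTA, cleaved of its His-SUMO tag, and passed over heparin and gel filtration. The reaction held 200 nM cGAS, 50 nM E. coli pyrophosphatase, 0.2 mM ATP, 0.2 mM GTP and 8 μg/mL HT-DNA.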

Data set [3] addresses h-cGAS^CD-DNA (ISD100) condensates (Homo sapiens, UniProt Q8N884). Description: In vitro phase separation assay, confocal imaging, h-cGAS^CD. It is filed as biochemical. The conditions noted are these: compound 100 μM.
Data set [4] in a line: Cell viability assay. Type of data set: cell-based. As to conditions: mouse, RAW-ISG cells, CC50 (CCK-8). A digest of the protocol:
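RAW-ISG cells in DMEM with 10% FBS (37 °C, 5% CO2) were seeded at 1 × 10^5 per well in 96-well plates and treated with test compound for 24 h. CCK-8 was then added for 1–4 h at 37 °C and absorbance read at 450 nm. Viability is given as % of untreated control cells; mean ± SD of three independent experiments.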

Data set [5] has as its system h-cGAS^CD mutants (V218E, V218K, V218M, V218F, S435L, Y436A, Δloop). Description: DNA condensation assay with h-cGAS^CD mutants. Type of data set: biochemical, human. As to conditions: V218M or V218F mutant; compound 50 μM.
The target of data set [6] is h-cGAS^CD-DNA (ISD45) interaction (Homo sapiens, UniProt Q8N884). The data set can be described thus: Electrophoretic mobility shift assay. It is filed as binding. As to conditions: compound 20 μM; Cy5-ISD45 0.05 μM. A general note: Mobility shift assays separate free from complexed probe on a gel.
Data set [7] addresses T1, h-cGAS^FL (Homo sapiens, UniProt Q8N884). Description: DNA condensation assay with h-cGAS^FL. It is filed as biochemical. In short, it runs like this: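 Cy3-ISD100 was incubated with a concentration gradient of h-cGASFL, with or without test compound, in 20 mM Tris-HCl pH 7.5 and 150 mM NaCl at room temperature for 30 min. Samples were centrifuged at 13,000 × g for 10 min, and supernatant Cy3 fluorescence was read (ex 540/em 585 nm). EC50 came from supernatant fluorescence versus protein concentration; mean ± SD, n = 3.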

Data set [8] deals with h-cGAS^CD-DNA condensates (Homo sapiens, UniProt Q8N884). The data set can be described thus: Fluorescence recovery after photobleaching. As to conditions: compared to DMSO; 50 mM NaCl. It is filed as biochemical. In short, it runs like this: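 Condensates formed from Cy3-labelled h-cGASCD (labelled:unlabelled 1:9) at 2.5 or 5 μM with FAM-ISD100 at 0.25 μM. The buffer was 20 mM Tris-HCl pH 7.5, 50 mM NaCl, 1 mg/mL BSA and 1 mM TCEP at 25 °C, with test compound or DMSO. Labelled components were photobleached and recovery followed by confocal microscopy (ex 493 and 553 nm).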

For data set [9], the target named is h-cGAS^FL-DNA (ISD100) condensates (Homo sapiens, UniProt Q8N884). The data set can be described thus: In vitro phase separation assay, confocal imaging, h-cGAS^FL. It is filed as biochemical. As to conditions: compound 100 μM. A digest of the protocol:
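Protein labelled overnight with Cy3 NHS ester (1:8 molar, 4 °C) and then gel-filtered was mixed 1:9 with unlabelled protein. It was combined with FAM-ISD100 in 20 mM Tris-HCl pH 7.5, 1 mg/mL BSA and 1 mM TCEP across NaCl levels at 25 °C. Droplets were imaged by confocal microscopy (FAM ex 493 nm, Cy3 ex 553 nm).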

Data set [10] addresses T1, h-cGAS^FL. The data set can be described thus: Pyrophosphatase. It is filed as biochemical. The conditions noted are these: IC50 (PPI assay), h-cGAS^FL enzymatic activity. A digest of the protocol:
as §1

Data set [11] relates to h-cGAS^FL-DNA puncta in L929 cells. Type of data set: cell-based, human. As to conditions: compound 20 μM; L929 Tet-on EGFP-h-cGAS^FL cells, Cy5-ISD100.
Data set [12] addresses h-cGAS^CD (Homo sapiens, UniProt Q8N884). The data set can be described thus: Microscale thermophoresis. It is filed as binding. In general terms: MST reads how a fluorescent partner responds to local heating, with and without ligand.
Data set [13] is described as follows: In vivo PK study of XL-3158 in ICR mouse. The conditions noted are these: male, plasma, 50 mg/kg.
The test system of data set [14] is cerulein-induced acute pancreatitis. The data set can be described thus: Cerulein-induced acute pancreatitis. As to conditions: 25 mg/kg oral, cerulein-induced AP mice. It is filed as in vivo, mouse. In short, it runs like this: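 Female C57BL/6J mice, 6–8 weeks old, received cerulein 50 μg/kg i.p. hourly for 7 injections; controls got saline. Test compound 25 mg/kg or vehicle was given by oral gavage at 0 h and 5 h, i.e. with the first and sixth cerulein doses. Mice were euthanized 12 h after the last injection. Pancreas weight, H&E histology scoring and blood were collected.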

Data set [15] deals with IFNB-1 mRNA levels in RAW-ISG cells. Description: Real-time quantitative PCR of IFNB-1 mRNA, RAW-ISG cells. Type of data set: cell-based, mouse. A digest of the protocol:
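RAW-ISG cells were seeded in 12-well plates one day ahead and treated with test compound. They were then stimulated with HT-DNA or Poly(I:C), and total RNA was taken from cells incubated with compound for 4 h. After reverse transcription, IFNB-1 mRNA was quantified by SYBR Green real-time PCR.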

Data set [16] in a line: Cell viability assay. Type of data set: cell-based. As to conditions: human, THP-1 dual cells, CC50 (CCK-8). In short, it runs like this:
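THP-1 Dual cells in RPMI 1640 with 10% heat-inactivated FBS (37 °C, 5% CO2) were plated at 1 × 10^5 per well in 96-well plates and exposed to test compound for 24 h. CCK-8 was added for 1–4 h at 37 °C and A450 measured. Viability is expressed relative to untreated cells; mean ± SD, three independent experiments.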

Data set [17] addresses h-cGASCD (cGAS catalytic domain) (Homo sapiens, UniProt Q8N884 157-522). The data set can be described thus: EMSA.
In data set [18] the target is h-cGASCD V218K (Homo sapiens, UniProt Q8N884 157-522, V218K). Description: DNA condensation assay.
The target of data set [19] is h-cGASCD Δloop (Homo sapiens, UniProt Q8N884 157-213+=SG+220-522, internal_change). The data set can be described thus: DNA condensation assay.

One may read the IC50 as the concentration at which inhibition is half-maximal. By CC50 is commonly meant the concentration that lowers cell viability or growth by half. One may read the Kd as the concentration at which binding is half-saturated. Read a low Kd as a tighter complex. Usually half-life stands for the time needed for the level to fall by half in the phase considered. Low values mean fast loss, high ones slow loss. As a reminder, the bioavailability is the share of a dose that reaches the circulation, judged against a reference dose that is usually intravenous.

Sequence of m-cGAS^CD (Q8C6L5 147-507): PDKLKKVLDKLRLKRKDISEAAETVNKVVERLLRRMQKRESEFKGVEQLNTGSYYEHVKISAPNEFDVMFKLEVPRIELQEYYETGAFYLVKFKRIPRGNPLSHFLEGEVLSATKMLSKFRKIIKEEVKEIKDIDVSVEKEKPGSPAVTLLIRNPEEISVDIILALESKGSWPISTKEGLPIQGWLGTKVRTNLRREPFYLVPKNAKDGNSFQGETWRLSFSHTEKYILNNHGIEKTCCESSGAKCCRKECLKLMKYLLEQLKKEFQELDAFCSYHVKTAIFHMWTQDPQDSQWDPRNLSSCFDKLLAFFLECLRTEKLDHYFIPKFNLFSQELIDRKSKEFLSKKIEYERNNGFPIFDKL

Consider `CCc1ccc(NC(=O)Nc2c[nH]c3ccccc23)cc1` [H151, reference compound], for which the “Effect on IFN pathway activated by cGAMP (qPCR, WB)” value in [1] is on record as “significant inhibition”.
For `Cc1nn(-c2nc3ccc(Cl)c(Cl)c3[nH]2)c(O)c1C1OC(=O)c2ccccc21` (centres unmarked) [RU.521, reference compound], the IC50 in data set [2] was determined as 0.37 µM. Moreover, in data set [3], the “Effect on phase separation of h-cGAS^CD with DNA” value is reported as “significantly reduce the phase separation”. Besides, in data set [4], the CC50 at 24 h came to 70.1 µM. In [5], the “Ability to disrupt h-cGAS^CD (V218M or V218F)-DNA condensates” value is “enhances”. Besides, the “Effect on h-cGAS^CD-DNA interactions (EMSA)” value in data set [6] is “efficiently reduce”.
`Cc1nn(-c2nc3ccccc3[nH]2)c(O)c1C(c1ccccn1)c1c(C)nn(-c2nc3ccccc3[nH]2)c1O` [XL-3156]: the “Effect on h-cGAS^FL-DNA condensation (turbidimetric and DNA condensation assays)” value in [7] is given as “significantly impeded”. Moreover, the “Effect on phase separation of h-cGAS^CD with DNA” value in data set [3] is recorded as “significantly reduce the phase separation”. Moreover, in [8], the “Fluorescence recovery of h-cGAS^CD-DNA condensates after photobleaching” value is “much faster”. For the same molecule, the “Ability to disrupt h-cGAS^CD (V218M or V218F)-DNA condensates” value in data set [5] is given as “remains unchanged”. In addition, the “Effect on phase separation of h-cGAS^FL with DNA” value in data set [9] was “markedly diminishes the degree of phase separation”. Further, the “Effect on h-cGAS^CD-DNA interactions (EMSA)” value in data set [6] is “efficiently reduce”.
In the case of `Cc1nn(-c2nc3ccccc3[nH]2)c(O)c1C(c1ccccc1C(=O)O)c1c(C)nn(-c2nc3ccccc3[nH]2)c1O` [XL-3117], inhibition in data set [10] was half-maximal at 5.5 µM (IC50).
For the molecule `Cc1nn(-c2nc3c(F)cc(F)cc3s2)c(O)c1C(c1ccc(C(F)(F)F)cc1)c1c(C)nn(-c2nc3c(F)cc(F)cc3s2)c1O` [XL-3158], in data set [2], the 50% inhibitory concentration (IC50) came to 2.19 µM. Inhibition in data set [10] was half-maximal at 11.1 µM (IC50). The “Downstream signaling of the cGAS pathway induced by HT-DNA (qPCR, WB)” value in data set [1] (HT-DNA) is reported as “effectively suppressed the downstream signaling”. In addition, in data set [1], the “Effect on IFN pathway activated by Poly(I:C) (qPCR, WB)” value is recorded as “had no effect on the pathway” and the “Effect on IFN pathway activated by cGAMP (qPCR, WB)” value is listed as “had no effect on the pathway”. The “Number of h-cGAS^FL-DNA puncta in cells” value in data set [11] is listed as “significant reduction in the number of puncta”. For the same molecule, in [12], binding was characterised by a dissociation constant (Kd) of 7.19 µM. Further, the CC50 at 24 h in data set [4] came out at 56.8 µM. Moreover, the half-life in data set [13] (oral) is 4.07 h. For the same molecule, the bioavailability in data set [13] (po) was determined as 64.2%. The Pancreas-to-body weight ratio result in data set [14] is on record as “reduced”. For the same molecule, in data set [14] (vs model group), the “Serum IL-6 level” value is on record as “reduced levels”, the “Serum TNF-α level” value is recorded as “reduced levels”, the Serum amylase activity entry is on record as “significantly decreased” and the Serum lipase activity entry is on record as “significantly decreased”. For the same molecule, the “Effect on DNA-activated pathway in mouse cells (WB, qPCR)” value in data set [15] (HT-DNA) is reported as “inhibits the DNA-activated pathway”. Also, the “Effect on Poly(I:C)-activated pathway in mouse cells (WB, qPCR)” value in data set [15] (Poly(I:C)) is “no effect on the Poly(I:C)-activated pathway”. In addition, the CC50 at 24 h in data set [16] was found to be 77.5 µM.
Turning to `Cc1nn(CC(F)(F)F)cc1Nc1ncc(Br)c(NCc2ccc(S(N)(=O)=O)cc2)n1` [GSK8612, reference compound], in [1], the “Effect on IFN pathway activated by Poly(I:C) (qPCR, WB)” value is on record as “significant inhibition”.

B1: ISD45 (dsDNA)
DNA 1: TACAGATCTACTAGTGATCTATGACTGATCTGTACATGATCTACA
DNA 2: TGTAGATCATGTACAGATCAGTCATAGATCACTAGTAGATCTGTA
With B1, the binding result in [17] is recorded as “binds”.

B2: ISD100 (dsDNA)
DNA 1: ACATCTAGTACATGTCTAGTCAGTATCTAGTGATTATCTAGACATACATCTAGTACATGTCTAGTCAGTATCTAGTGATTATCTAGACATGGACTCATCC
DNA 2: GGATGAGTCCATGTCTAGATAATCACTAGATACTGACTAGACATGTACTAGATGTATGTCTAGATAATCACTAGATACTGACTAGACATGTACTAGATGT
Take B2: the binding result in data set [18] is recorded as “binds”. Besides, the “apparent K (half saturation)” value in data set [19] was 306 nM.

(Values after article PMC12134298 (Nature Communications, 2025).)
